Calls of active or inactive are those of the source. The calls are words filed in the database; no cut-off is given here.
Columns and labels:
A-431 = assay: Growth inhibition of human A431 cells after 72 hrs by MTT assay; type: functional
Outline: (§1)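 Cells kept in DMEM with 10% FBS, glutamine, penicillin/streptomycin at 37 °C, 5% CO2; plated in duplicate at 2500–4000 cells/well, dosed 24 h later during log growth. After 72 h drug exposure, MTT read at 540 nm. […] Assays in triplicate, standard error reported.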

MCF7 = assay: Growth inhibition of human MCF7 cells after 72 hrs by MTT assay; type: functional; outline: as §1
DU-145 = assay: Growth inhibition of human DU145 cells after 72 hrs by MTT assay; type: functional; outline: as §1
A2780 = assay: Growth inhibition of human A2780 cells after 72 hrs by MTT assay; type: functional; outline: as §1
U-87MG ATCC = assay: (§2) Growth inhibition of human U87 cells after 72 hrs by MTT assay; type: functional; outline: as §1
SMA = assay: (§3) Growth inhibition of mouse SMA cells after 72 hrs by MTT assay; type: functional; outline: as §1
SJ-G2 = assay: (§4) Growth inhibition of human SJ-G2 cells after 72 hrs by MTT assay; type: functional; outline: as §1
NCI-H460 = assay: (§5) Growth inhibition of human H460 cells after 72 hrs by MTT assay; type: functional; outline: as §1
MIA = assay: (§6) Growth inhibition of human MIA cells after 72 hrs by MTT assay; type: functional; outline: as §1
HT-29 = assay: Growth inhibition of human HT-29 cells after 72 hrs by MTT assay; type: functional; outline: as §1
BE(2)-C = assay: (§7) Growth inhibition of human BE(2)-C cells after 72 hrs by MTT assay; type: functional; outline: as §1
P338 = assay: Growth inhibition of mouse […] cells; type: functional, cell-based
[1] = as §2; type: functional, U-87MG ATCC; settings: U-87 MG; outline: as §1
[2] = as §3; type: functional; outline: as §1
[3] = as §4; type: functional; settings: SJ-G2, 72 h; outline: as §1
[4] = as §5; type: functional; settings: NCI-H460, 72 h; outline: as §1
[5] = as §6; type: functional; outline: as §1
[6] = as §7; type: functional; outline: as §1

Compound | growth inhibition (GI) (A-431) | growth inhibition (GI) (MCF7) | growth inhibition (GI) (DU-145) | growth inhibition (GI) (A2780) | growth inhibition (GI) (U-87MG ATCC) | growth inhibition (GI) (SMA) | growth inhibition (GI) (SJ-G2) | growth inhibition (GI) (NCI-H460) | growth inhibition (GI) (MIA) | growth inhibition (GI) (HT-29) | growth inhibition (GI) (BE(2)-C) | other results
CCCCCCc1cc2c(C)cc3c(c2oc1=O)C(=O)c1c(O)cccc1C3=O | Active | Active | Active | Active | Active | Active | Active | Active | Active | Active | Active | –
Cc1cc2c(c3oc(C4(C)CO4)cc(=O)c13)C(=O)c1c(O)cccc1C2=O (racemic) | – | – | – | – | – | – | – | – | – | – | – | GI50 (A-431; A-431, 72 h): 950 nM; GI50 (MCF7; MCF7, 72 h): 1300 nM; GI50 (DU-145; DU-145, 72 h): 840 nM; GI50 (A2780; A2780, 72 h): 290 nM; IC50 (P338): 1 nM; GI50 [1]: 990 nM; GI50 [2]: 160 nM; GI50 [3]: 800 nM; GI50 [4]: 2100 nM; GI50 [5]: 900 nM; GI50 (HT-29; HT-29, 72 h): 2000 nM; GI50 [6]: 170 nM
Cc1cc2c(c3oc(-c4ccccc4)cc13)C(=O)c1c(OC(C)C)cccc1C2=O | Active | Active | – | Active | Active | Active | – | Active | Active | Active | Active | –
CCCCCCc1cc(=O)c2c(C)cc3c(c2o1)C(=O)c1c(O)cccc1C3=O | Active | Active | Active | Active | Active | – | Active | Active | Active | Active | Active | –
CCCCCCc1cc2c(C)cc3c(c2o1)C(=O)c1c(OC(C)C)cccc1C3=O | Active | Active | Active | Active | Active | Active | Active | Active | Active | Active | Active | –
CCC(C)(OCc1ccccc1)c1cc2c(C)cc3c(c2oc1=O)C(=O)c1c(OC(C)C)cccc1C3=O (stereo not given) | Active | Active | Active | Active | Active | Active | Active | Active | Active | Active | Active | –
CCCCCCc1cc2c(C)cc3c(c2oc1=O)C(=O)c1c(OC(C)C)cccc1C3=O | Active | Active | Active | Active | Active | – | Active | Active | Active | Active | Active | –
CCCc1cc2c(C)cc3c(c2o1)C(=O)c1c(OC(C)C)cccc1C3=O | Active | Active | Active | Active | Active | Active | Active | Active | Active | Active | Active | –

— ChEMBL document CHEMBL3596100, “The synthesis and biological activity of novel anthracenone-pyranones and anthracenone-furans” (Bioorg Med Chem, 2015)
